Measured values from different studies.
Each line is one published result; the experiments were not run side by side.
ABL1 phosphorylated: Tyrosine-protein kinase ABL1, phosphorylated (ABL1, Homo sapiens, UniProt P00519)
ABL1 Q252H phosphorylated: Tyrosine-protein kinase ABL1, phosphorylated (ABL1, Homo sapiens, UniProt P00519, Q252H)
ABL1 F317I non-phosphorylated: Tyrosine-protein kinase ABL1, non-phosphorylated (ABL1, Homo sapiens, UniProt P00519, F317I)
ABL1 non-phosphorylated: Tyrosine-protein kinase ABL1, non-phosphorylated (ABL1, Homo sapiens, UniProt P00519)
ABL1 H396P phosphorylated: Tyrosine-protein kinase ABL1, phosphorylated (ABL1, Homo sapiens, UniProt P00519, H396P)
ABL1 Q252H non-phosphorylated: Tyrosine-protein kinase ABL1, non-phosphorylated (ABL1, Homo sapiens, UniProt P00519, Q252H)
ABL1 Y253F phosphorylated: Tyrosine-protein kinase ABL1, phosphorylated (ABL1, Homo sapiens, UniProt P00519, Y253F)
ABL1 M351T: Tyrosine-protein kinase ABL1 (ABL1, Homo sapiens, UniProt P00519, M351T)
ABL1 E255K phosphorylated: Tyrosine-protein kinase ABL1, phosphorylated (ABL1, Homo sapiens, UniProt P00519, E255K)

SMILES | target | test | setting | remaining binding
C=CC(=O)N1CCC(C(=O)NCC(=O)N2CCN(c3nc(-c4cnc(N)nc4C(F)F)nc(N4CCOCC4)n3)CC2)CC1 | ABL1 phosphorylated | binding, competition with immobilised ligand | 1 µM | 93%
C[C@H]1CCN(c2nccc(-c3cnn4ncccc34)n2)C1 | Tyrosine-protein kinase ABL1 (ABL1, Homo sapiens, UniProt P00519, F317L) | binding | 1 µM | 82%
CNC(=O)[C@@H]1CC[C@@H](n2c(-c3ccc4cnccc4c3)nc3ccc(C(=O)NCc4cccc(C(N)=O)c4)cc32)C1 | ABL1 Q252H phosphorylated | binding, competition with immobilised ligand | 1 µM | 100%
O=C(Nc1c[nH]nc1C(=O)NC1CCNCC1)c1cc(F)cc(F)c1 | ABL1 F317I non-phosphorylated | binding, competition with immobilised ligand | 1 µM | 100%
Nc1ncc2c(n1)-c1c([nH]c3ccc(C#CC4CC4)cc13)CCCC2 | ABL1 non-phosphorylated | binding, competition with immobilised ligand | 1 µM | 95%
CN(c1nccc(-c2cnn3ncccc23)n1)C1CC1 | Tyrosine-protein kinase ABL1 (ABL1, Homo sapiens, UniProt P00519, F317I) | binding | 1 µM | 100%
O=C(NS(=O)(=O)c1ccc(NCC2CCOCC2)c([N+](=O)[O-])c1)c1ccc(N2CCN(Cc3ccc(C(F)(F)F)cc3-c3ccc(Cl)cc3)CC2)cc1Oc1cnc2[nH]ccc2c1 | ABL1 H396P phosphorylated | cell-free assay, competition with immobilised ligand | 1 µM | 92%
COc1cnc(Nc2cccc(S(N)(=O)=O)c2)nc1N1CCN(c2ccccc2)C(=O)C1 | ABL1 F317I non-phosphorylated | binding, competition with immobilised ligand | 1 µM | 89%
O=C(NCCCN1CCOCC1)c1ccc(Nc2ncc(Cl)c(-c3ccc(Cl)s3)n2)cc1 | Tyrosine-protein kinase ABL1, phosphorylated (ABL1, Homo sapiens, UniProt P00519, M351T) | binding, competition with immobilised ligand | 1 µM | 27%
CCN1CCN(Cc2ccc(C(=O)Nc3ccc(C)c(Oc4ccc5c(c4)CC(=O)N5)c3)cc2C(F)(F)F)CC1 | ABL1 Q252H non-phosphorylated | binding, competition with immobilised ligand | 1 µM | 3%
O=C(c1ccc(Nc2ncc(Cl)c(-c3ccc(Cl)s3)n2)cc1)N1CCC(N2CCCC2)CC1 | ABL1 H396P phosphorylated | binding, competition with immobilised ligand | 1 µM | 4.3%
O=C(NCC1CCOCC1)c1n[nH]cc1NC(=O)c1c(F)cccc1F | ABL1 F317I non-phosphorylated | binding, competition with immobilised ligand | 1 µM | 86%
O=C(c1ccc(Nc2nccc(-c3cc4ccccc4s3)n2)cc1)N1CCC(N2CCCC2)CC1 | Tyrosine-protein kinase ABL1, non-phosphorylated (ABL1, Homo sapiens, UniProt P00519, H396P) | binding, competition with immobilised ligand | 1 µM | 3.1%
CSc1cccnc1N1CCN(Cc2nc3ccccc3[nH]2)CC1 | ABL1 Y253F phosphorylated | cell-free assay, competition with immobilised ligand | 1 µM | 76%
CN(CCCC(F)(F)F)c1nccc(-c2cnn3ncccc23)n1 | Tyrosine-protein kinase ABL1 (ABL1, Homo sapiens, UniProt P00519, T315I) | binding | 1 µM | 100%
COc1ncc2cc3ccccc3nc2c1C#N | ABL1 Q252H non-phosphorylated | cell-free assay, competition with immobilised ligand | 5 µM | 100%
Cc1cnn2ncc(-c3ccnc(N(C)C)n3)c2c1 | ABL1 M351T | binding | 1 µM | 91%

SMILES | target | test | setting | remaining binding
C[C@@H](c1ccc(-n2cnc3c(N)ncnc32)cc1)N1CCc2nn(C)c(Cc3ccccc3)c2C1=O | ABL1 Q252H non-phosphorylated | binding, competition with immobilised ligand | 0.1 µM | 26%
CN1CCN(c2ccc(Nc3nccc(-c4ccccc4)n3)cc2C(F)(F)F)CC1 | ABL1 M351T | binding | 10 µM | 15%
O=C(NCCCN1CCOCC1)c1ccc(Nc2nccc(-c3cc4ccccc4s3)n2)cc1 | ABL1 Q252H non-phosphorylated | binding, competition with immobilised ligand | 1 µM | 34%
COCCOc1nc(-c2ccc(Cl)nc2)nc2c1CN(C(=O)c1ncn3ccccc13)CC2 | ABL1 E255K phosphorylated | binding, competition with immobilised ligand | 0.1 µM | 100%
O=C(c1ccc(Nc2ncc(Cl)c(-c3cc4ccccc4s3)n2)cc1)N1CCC(N2CCCC2)CC1 | ABL1 H396P phosphorylated | binding, competition with immobilised ligand | 1 µM | 13%
c1cncc(-c2cccc(Nc3nccc(NC4CCCCC4)n3)c2)c1 | ABL1 Q252H phosphorylated | binding, competition with immobilised ligand | 10 µM | 24%
F[C@@H]1CCN(c2nccc(-c3cnn4ncccc34)n2)C1 | ABL1 phosphorylated | binding | 1 µM | 79%
CN1CCN(c2cnc3c(C4CCN(C(=O)c5ccc(OC(F)(F)F)cc5N)CC4)ncnc3c2)CC1 | ABL1 non-phosphorylated | cell-free assay, competition with immobilised ligand | 1 µM | 91%
COc1cnc(Nc2cccc(S(N)(=O)=O)c2)nc1N1CCN(c2ccccc2)CC1 | Tyrosine-protein kinase ABL1, non-phosphorylated (ABL1, Homo sapiens, UniProt P00519, T315I) | binding, competition with immobilised ligand | 1 µM | 89%
COc1cc(-c2cn(C3CCc4ccccc4N(CC(F)(F)F)C3=O)nn2)ccc1-n1ccc(C)n1 (stereo not shown) | ABL1 Y253F phosphorylated | cell-free assay, competition with immobilised ligand | 1 µM | 87%
N#Cc1ccccc1CSc1nnc2c(n1)[nH]c1ccccc12 | ABL1 E255K phosphorylated | binding, competition with immobilised ligand | 10 µM | 85%
O=C(O)[C@@H]1[C@@H](Cn2nnc3ccccc3c2=O)CC[C@H]1C(=O)c1ccc(OCCC2CCOCC2)cc1 | ABL1 F317I non-phosphorylated | binding, competition with immobilised ligand | 1 µM | 82%
N[C@H]1CCN(c2nccc(-c3cnn4ncccc34)n2)C1 | Tyrosine-protein kinase ABL1 (ABL1, Homo sapiens, UniProt P00519, Y253F) | binding | 1 µM | 53%
CNC(=O)Nc1ccc2c(c1)[C@@]1(CC2)OC(=O)N(CC(=O)N(Cc2ccc(F)cc2)[C@@H](C)C(F)(F)F)C1=O | ABL1 Y253F phosphorylated | cell-free assay, competition with immobilised ligand | 1 µM | 100%
c1cnn2ncc(-c3ccnc(N4CCC45COC5)n3)c2c1 | Tyrosine-protein kinase ABL1 (ABL1, Homo sapiens, UniProt P00519, E255K) | binding | 1 µM | 63%
Cc1cnc(Nc2ccc(C(=O)N3CCC(N4CCCC4)CC3)cc2)nc1-c1cc2ccccc2s1 | ABL1 non-phosphorylated | binding, competition with immobilised ligand | 1 µM | 2.7%
C[C@H](c1ccc(F)cc1)N(Cc1cccc(C(=O)O)c1)C(=O)c1cnc2ccccc2c1 | Tyrosine-protein kinase ABL1, phosphorylated (ABL1, Homo sapiens, UniProt P00519, T315I) | cell-free assay, competition with immobilised ligand | 1 µM | 75%
